Test [1] addresses T1, Acetylcholine receptor; alpha1/beta1/delta/gamma (Homo sapiens, UniProt P02708+P07510+P11230+Q07001). The test is described as follows: Antagonist activity at human alpha1beta1gammadelta nAChR expressed in human TE671/RD cells assessed as inhibition of 86Rb+ efflux preincubated for 10 mins by liquid scintillation counting. It counts as functional, cell-based. An outline of the steps:
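Cells loaded with ⁸⁶Rb⁺ were pre-exposed to test drug for 10 min. […] Efflux was normalized to intracellular ⁸⁶Rb⁺ available at that step. Nonspecific efflux came from 100 µM mecamylamine or buffer. Inactivation IC50 was obtained by curve fit.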

Test [2] concerns the target T1, Acetylcholine receptor; alpha1/beta1/delta/gamma. The test is described as follows: Agonist activity at human alpha1beta1gammadelta nAChR expressed in human TE671/RD cells assessed as stimulation of 86Rb+ efflux preincubated for 10 mins by liquid scintillation counting. It counts as functional, cell-based.
Test [3] addresses T2, Neuronal acetylcholine receptor; alpha4/beta2 (Homo sapiens, UniProt P17787+P43681). The test is described as follows: Antagonist activity at human alpha4beta2 nAChR expressed in human SH-EP1 cells assessed as inhibition of 86Rb+ efflux preincubated for 10 mins by liquid scintillation counting relative to control. It counts as functional, cell-based. In a few lines: (§1)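 Cells loaded with ⁸⁶Rb⁺ were pre-exposed to test drug for 10 min. Efflux was normalized to intracellular ⁸⁶Rb⁺ available at that step. Nonspecific efflux came from 100 µM mecamylamine or buffer. Inactivation IC50 was obtained by curve fit.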

Test [4] addresses Neuronal acetylcholine receptor; alpha4/beta4 (Homo sapiens, UniProt P30926+P43681). Nature of the test: Binding affinity to alpha4beta4 nAChR. It counts as protein-complex assay.
The target in test [5] is T2, Neuronal acetylcholine receptor; alpha4/beta2. Nature of the test: Agonist activity at human low-sensitivity alpha4beta2 nAChR expressed in human SH-EP1 cells assessed as stimulation of 86Rb+ efflux preincubated for 10 mins by liquid scintillation counting relative to control. It counts as functional, cell-based.
Test [6] shares this target. Nature of the test: Agonist activity at human high-sensitivity alpha4beta2 nAChR expressed in human SH-EP1 cells assessed as stimulation of 86Rb+ efflux preincubated for 10 mins by liquid scintillation counting relative to control. It counts as functional, cell-based.
In test [7] the test system is Mus musculus. Nature of the test: Antidepressant activity in BALB/cJ mouse assessed as reduction of immobility time at 1 to 3 mg/kg, ip administered 30 mins before test measured over 6 mins trial by forced swim test. It counts as functional, organism-based.
In test [8] the test system is Mus musculus. Nature of the test: Antidepressant activity in BALB/cJ mouse assessed as reduction of immobility time at 5 to 30 mg/kg, ip administered 30 mins before test measured over 6 mins trial by post hoc Fisher's LSD test. It counts as functional, organism-based.
Test [9] relates to Mus musculus. Nature of the test: Antidepressant activity in BALB/cJ mouse assessed as reduction of immobility time at 5 to 30 mg/kg, ip administered 30 mins before test measured over 6 mins trial by forced swim test. It counts as functional, organism-based.
Test [10] deals with Mus musculus. Nature of the test: Antidepressant activity in BALB/cJ mouse assessed as reduction of immobility time at 20 mg/kg, ip administered 30 mins before test measured over 6 mins trial by forced swim test. Details: dose 20 mg/kg. It counts as functional, organism-based.
Test [11] concerns the target Neuronal acetylcholine receptor; alpha4/beta4 (Rattus norvegicus) (UniProt P09483+P12392). The test is described as follows: Displacement of [3H]Epibatidine from rat alpha4beta4 nAChR at 10 uM. It counts as protein-complex assay. Background: Displacement assays read how much labelled ligand stays bound in the presence of the test substance.
For test [12], the target named is T3, Neuronal acetylcholine receptor; alpha4/beta2 (Rattus norvegicus, UniProt P09483+P12390). The test is described as follows: Displacement of [3H]Epibatidine from rat alpha4beta2 nAChR. It counts as protein-complex assay.
The target of test [13] is T2, Neuronal acetylcholine receptor; alpha4/beta2. Nature of the test: Agonist activity at human alpha4beta2 nAChR expressed in human SH-EP1 cells assessed as stimulation of 86Rb+ efflux preincubated for 10 mins by liquid scintillation counting. It counts as functional, cell-based.
The target in test [14] is Neuronal acetylcholine receptor; alpha3/beta4 (Rattus norvegicus) (UniProt P04757+P12392). The test is described as follows: Displacement of [3H]Epibatidine from rat alpha3beta4 nAChR at 10 uM. It counts as protein-complex assay.
Test [15] concerns the target T3, Neuronal acetylcholine receptor; alpha4/beta2. The test is described as follows: Displacement of [3H]Epibatidine from alpha4beta2 nAChR in rat brain. It counts as tissue-based.
In test [16] the target is T2, Neuronal acetylcholine receptor; alpha4/beta2. Nature of the test: Antagonist activity at human alpha4beta2 nAChR expressed in human SH-EP1 cells assessed as inhibition of 86Rb+ efflux preincubated for 10 mins by liquid scintillation counting. It counts as functional, cell-based. In a few lines:
as §1

Test [17] has as its target T4, Neuronal acetylcholine receptor; alpha3/beta4 (Homo sapiens, UniProt P30926+P32297). Nature of the test: Antagonist activity at human alpha3beta4 nAChR expressed in human SH-SY5Y cells assessed as inhibition of 86Rb+ efflux preincubated for 10 mins by liquid scintillation counting. It counts as functional, cell-based. An outline of the steps: as §1
Test [18] has as its target T4, Neuronal acetylcholine receptor; alpha3/beta4. The test is described as follows: Agonist activity at human alpha3beta4 nAChR expressed in human SH-SY5Y cells assessed as stimulation of 86Rb+ efflux preincubated for 10 mins by liquid scintillation counting. It counts as functional, cell-based.
For test [19], the system named is Neuronal acetylcholine receptor alpha2/beta4 (Rattus norvegicus). The test is described as follows: Displacement of [3H]Epibatidine from rat alpha2beta4 nAChR at 10 uM.
In test [20] the target is Neuronal acetylcholine receptor; alpha3/beta2 (Rattus norvegicus, UniProt P04757+P12390). Nature of the test: Displacement of [3H]Epibatidine from rat alpha3beta2 nAChR. It counts as protein-complex assay.
The target of test [21] is T1, Acetylcholine receptor; alpha1/beta1/delta/gamma. Nature of the test: Binding affinity to muscle type alpha1beta1gammadelta-nAChR. It counts as protein-complex assay, Muscle tissue.
The nature of test [22]: Agonist activity at ganglionic nAChR. It counts as functional.

Active and inactive are the calls of the source. The rule behind the calls is not given here. A value given as a limit tells only on which side of the number the result lay.

From ChEMBL document CHEMBL2176985 (J Med Chem, 2012) come the findings set out here.

T4 sequence (P30926 whole entry): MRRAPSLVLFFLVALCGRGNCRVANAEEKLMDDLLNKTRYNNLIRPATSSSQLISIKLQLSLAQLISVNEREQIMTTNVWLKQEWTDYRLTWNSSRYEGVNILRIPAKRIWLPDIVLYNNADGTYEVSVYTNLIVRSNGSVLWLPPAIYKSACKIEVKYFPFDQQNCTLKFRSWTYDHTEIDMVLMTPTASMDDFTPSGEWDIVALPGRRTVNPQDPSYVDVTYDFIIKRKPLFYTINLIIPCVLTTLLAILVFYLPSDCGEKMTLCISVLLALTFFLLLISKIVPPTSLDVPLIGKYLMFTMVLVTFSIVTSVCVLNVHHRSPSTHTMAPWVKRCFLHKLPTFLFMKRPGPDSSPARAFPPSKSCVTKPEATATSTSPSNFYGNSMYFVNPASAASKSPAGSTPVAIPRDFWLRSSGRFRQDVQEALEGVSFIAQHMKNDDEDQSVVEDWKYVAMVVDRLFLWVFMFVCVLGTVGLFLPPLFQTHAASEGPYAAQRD
T4 sequence (P32297 whole entry): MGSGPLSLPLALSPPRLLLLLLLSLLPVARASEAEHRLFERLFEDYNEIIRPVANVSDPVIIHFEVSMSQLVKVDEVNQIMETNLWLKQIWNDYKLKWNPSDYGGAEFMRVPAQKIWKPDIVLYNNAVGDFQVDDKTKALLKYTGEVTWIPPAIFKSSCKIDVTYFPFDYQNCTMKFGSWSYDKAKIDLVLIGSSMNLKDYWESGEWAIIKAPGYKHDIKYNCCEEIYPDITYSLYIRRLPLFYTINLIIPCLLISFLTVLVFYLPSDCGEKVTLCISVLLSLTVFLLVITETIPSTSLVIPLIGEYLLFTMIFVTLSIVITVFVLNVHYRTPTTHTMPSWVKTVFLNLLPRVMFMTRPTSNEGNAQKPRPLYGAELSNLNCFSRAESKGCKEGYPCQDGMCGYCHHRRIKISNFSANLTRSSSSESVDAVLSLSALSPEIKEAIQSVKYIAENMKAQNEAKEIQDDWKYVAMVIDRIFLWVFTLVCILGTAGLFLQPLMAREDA
T2 sequence (P17787 whole entry): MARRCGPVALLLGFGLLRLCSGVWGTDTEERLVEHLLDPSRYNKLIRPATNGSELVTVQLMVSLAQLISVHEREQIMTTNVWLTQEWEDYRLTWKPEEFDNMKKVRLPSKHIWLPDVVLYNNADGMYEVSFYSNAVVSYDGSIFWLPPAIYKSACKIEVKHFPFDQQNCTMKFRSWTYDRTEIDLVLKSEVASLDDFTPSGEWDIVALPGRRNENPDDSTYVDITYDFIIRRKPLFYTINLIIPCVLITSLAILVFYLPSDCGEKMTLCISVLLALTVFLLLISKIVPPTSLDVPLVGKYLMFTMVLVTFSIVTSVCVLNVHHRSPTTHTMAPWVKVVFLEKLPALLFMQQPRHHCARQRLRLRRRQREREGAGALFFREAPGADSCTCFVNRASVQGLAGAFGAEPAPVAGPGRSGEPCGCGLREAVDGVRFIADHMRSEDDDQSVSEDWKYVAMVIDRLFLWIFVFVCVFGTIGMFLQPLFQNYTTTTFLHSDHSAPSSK
T2 sequence (P43681 whole entry): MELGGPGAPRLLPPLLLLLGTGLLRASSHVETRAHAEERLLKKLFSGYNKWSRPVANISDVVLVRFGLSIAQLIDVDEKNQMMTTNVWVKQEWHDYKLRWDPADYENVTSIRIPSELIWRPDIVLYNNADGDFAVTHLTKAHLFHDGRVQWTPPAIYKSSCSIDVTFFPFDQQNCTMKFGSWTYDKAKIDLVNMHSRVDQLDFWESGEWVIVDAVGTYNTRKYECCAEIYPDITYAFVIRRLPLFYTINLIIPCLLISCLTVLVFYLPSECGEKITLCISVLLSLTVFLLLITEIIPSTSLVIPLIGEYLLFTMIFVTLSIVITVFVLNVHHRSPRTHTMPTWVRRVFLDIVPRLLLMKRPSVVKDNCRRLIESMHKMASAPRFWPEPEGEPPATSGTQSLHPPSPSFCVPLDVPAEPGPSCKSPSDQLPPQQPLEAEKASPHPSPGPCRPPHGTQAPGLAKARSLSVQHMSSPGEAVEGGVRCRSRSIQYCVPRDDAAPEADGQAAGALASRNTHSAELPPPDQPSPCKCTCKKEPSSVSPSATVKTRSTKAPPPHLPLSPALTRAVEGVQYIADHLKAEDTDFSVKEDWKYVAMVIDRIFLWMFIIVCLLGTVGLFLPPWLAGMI
T3 sequence (P09483 whole entry): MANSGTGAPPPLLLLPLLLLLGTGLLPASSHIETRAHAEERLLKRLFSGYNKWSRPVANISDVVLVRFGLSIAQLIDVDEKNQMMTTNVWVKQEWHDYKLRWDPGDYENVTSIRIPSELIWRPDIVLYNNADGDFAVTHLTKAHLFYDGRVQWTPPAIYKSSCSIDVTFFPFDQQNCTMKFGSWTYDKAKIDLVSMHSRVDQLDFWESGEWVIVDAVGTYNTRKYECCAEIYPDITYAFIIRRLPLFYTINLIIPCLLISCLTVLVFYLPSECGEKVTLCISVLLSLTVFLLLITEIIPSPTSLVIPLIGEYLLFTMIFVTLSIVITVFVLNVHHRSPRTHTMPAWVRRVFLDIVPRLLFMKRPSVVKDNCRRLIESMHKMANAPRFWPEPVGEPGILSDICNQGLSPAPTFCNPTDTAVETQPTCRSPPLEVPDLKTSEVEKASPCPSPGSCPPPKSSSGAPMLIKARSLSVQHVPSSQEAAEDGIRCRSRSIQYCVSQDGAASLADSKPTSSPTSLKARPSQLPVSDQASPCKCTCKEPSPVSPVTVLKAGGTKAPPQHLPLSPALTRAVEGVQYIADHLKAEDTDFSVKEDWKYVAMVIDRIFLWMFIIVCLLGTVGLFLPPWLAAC
T3 sequence (P12390 whole entry): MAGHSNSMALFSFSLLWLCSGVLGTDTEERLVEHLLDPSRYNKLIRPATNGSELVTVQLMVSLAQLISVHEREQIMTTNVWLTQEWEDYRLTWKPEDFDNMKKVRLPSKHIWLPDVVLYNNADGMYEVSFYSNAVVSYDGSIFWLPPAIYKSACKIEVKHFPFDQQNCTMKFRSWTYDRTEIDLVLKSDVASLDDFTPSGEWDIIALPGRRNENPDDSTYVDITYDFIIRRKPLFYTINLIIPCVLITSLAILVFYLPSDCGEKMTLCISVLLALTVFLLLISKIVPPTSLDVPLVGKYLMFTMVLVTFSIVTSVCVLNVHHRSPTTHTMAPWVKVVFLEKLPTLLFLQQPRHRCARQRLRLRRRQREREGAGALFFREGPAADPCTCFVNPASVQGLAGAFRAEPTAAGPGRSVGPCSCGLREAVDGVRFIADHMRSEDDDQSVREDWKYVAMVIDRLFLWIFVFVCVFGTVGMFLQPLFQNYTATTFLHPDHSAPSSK
Neuronal acetylcholine receptor; alpha3/beta2, sequence (P04757 whole entry): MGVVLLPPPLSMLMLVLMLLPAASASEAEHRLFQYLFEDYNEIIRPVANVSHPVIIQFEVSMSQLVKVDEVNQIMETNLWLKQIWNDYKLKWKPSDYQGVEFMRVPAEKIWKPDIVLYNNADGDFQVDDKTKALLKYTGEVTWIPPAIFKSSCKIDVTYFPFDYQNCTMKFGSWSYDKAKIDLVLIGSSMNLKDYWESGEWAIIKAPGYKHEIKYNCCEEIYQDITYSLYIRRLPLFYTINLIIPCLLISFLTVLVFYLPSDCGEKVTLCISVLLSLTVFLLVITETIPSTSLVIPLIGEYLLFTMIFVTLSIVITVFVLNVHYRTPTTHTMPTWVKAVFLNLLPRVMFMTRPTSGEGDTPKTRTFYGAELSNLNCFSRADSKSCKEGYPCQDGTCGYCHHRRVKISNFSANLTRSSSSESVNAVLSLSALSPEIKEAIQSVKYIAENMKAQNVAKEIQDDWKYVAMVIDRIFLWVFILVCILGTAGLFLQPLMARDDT
Neuronal acetylcholine receptor; alpha3/beta2, sequence (P12390 whole entry): as the sequence (P12390 whole entry) above
Neuronal acetylcholine receptor; alpha4/beta4, sequence (P30926 whole entry): as the sequence (P30926 whole entry) above
Neuronal acetylcholine receptor; alpha4/beta4, sequence (P43681 whole entry): as the sequence (P43681 whole entry) above

The term IC50 denotes the concentration that gives 50% inhibition. For `O=C(Nc1ccccc1)OCCc1cc(-c2cncc(OC[C@@H]3CCCN3)c2)on1`, the half-inhibitory concentration (IC50) in test [1] was above 1 µM. The EC50 in test [2] was above 1 µM.
The term Ki denotes a dissociation constant, usually derived from enzyme kinetics or from competition with a known ligand. Low readings indicate tighter binding, high ones weaker binding. `c1cnc2cc3c(cc2n1)[C@@H]1CNC[C@H]3C1` [VARENICLINE]: in test [3], the Imax came to 83%. The affinity in test [4] corresponds to a Ki of 0.11 µM. Also, the Efficacy came to 34% in test [5] and 106% in test [6]. Further, in test [2], the EC50 is above 1 µM.
For the molecule `O=C(Nc1ccccc1)OCCc1cc(-c2cncc(OC[C@@H]3CCN3)c2)on1`, in [1], the IC50 is above 1 µM. Moreover, in test [2], the EC50 is above 1 µM.
For `CCc1cc(-c2cncc(OC[C@@H]3CCN3)c2)on1`, the result in the test on Mus musculus [7], with Mus musculus [8] and in the test on Mus musculus [9] was Active. In addition, in test [1], the concentration for half-maximal inhibition (IC50) is above 1 µM. The EC50 in test [2] was above 1 µM.
Turning to `CCNC(=O)OCCc1cc(-c2cncc(OC[C@@H]3CCN3)c2)on1`, in test [1], the IC50 is above 1 µM. For the same molecule, in [2], the EC50 is above 1 µM.
Consider `COCCc1cc(-c2cncc(OC[C@@H]3CCN3)c2)on1`, for which the half-inhibitory concentration (IC50) in [1] is above 1 µM. In test [2], the EC50 was above 1 µM.
Take `CN[C@H]1CC[C@@H](c2ccc(Cl)c(Cl)c2)c2ccccc21`: in the test with Mus musculus [10], the outcome was Active.
In the case of `FC(F)CCc1cc(-c2cncc(OC[C@@H]3CCN3)c2)on1`, the result in the test on Mus musculus [8] and with Mus musculus [9] was Active. For the same molecule, the IC50 in test [1] was above 1 µM. Moreover, in [2], the EC50 was above 1 µM.
In the case of `FCCCc1cc(-c2cncc(OC[C@@H]3CCN3)c2)on1`, the outcome in the test with Mus musculus [8] and with Mus musculus [9] was Active. Also, in test [1], the IC50 is above 1 µM. Besides, in [2], the EC50 is above 1 µM.
Consider `OCCc1cc(-c2cncc(OC[C@@H]3CCN3)c2)on1`, for which the IC50 in test [1] is above 1 µM. The EC50 in test [2] is above 1 µM.
On to `OCCc1cc(-c2cncc(OC[C@@H]3CCCN3)c2)on1`, for which the concentration for half-maximal inhibition (IC50) in test [1] is above 1 µM. Also, in test [2], the EC50 was above 1 µM.
Turning to `FC(F)(F)CCc1cc(-c2cncc(OC[C@@H]3CCN3)c2)on1`, the IC50 in test [1] was above 1 µM. In addition, the EC50 in test [2] was above 1 µM.
With `CCNC(=O)OCCc1cc(-c2cncc(OC[C@@H]3CCCN3)c2)on1`, the IC50 in test [1] was above 1 µM. In addition, the EC50 in test [2] is above 1 µM.
For `OCCCc1cc(-c2cncc(OC[C@@H]3CCCN3)c2)on1`, the IC50 in [1] is above 1 µM. The EC50 in test [2] is above 1 µM.
Consider `OCCc1cc(-c2cncc(OC[C@H]3NC[C@@H]4C[C@@H]43)c2)on1`, for which, in test [1], the IC50 is above 1 µM. In addition, the EC50 in test [2] is above 1 µM.
In general, inhibition refers to the percentage by which the read-out fell short of the control. High values mean a strong effect, low ones a weak effect. As for `c1ncc(-c2cc(CCN3CCOCC3)no2)cc1OC[C@@H]1CCCN1`, the inhibition in [11], in [14] and in [19] was below 50% throughout. Also, the inhibition constant (Ki) amounted to 0.032 µM in [12], 0.132 µM in test [15] and 0.575 µM in test [20]. Also, the EC50 in test [13] (read-out: pEC50 (converted)) is above 0.1 µM; in test [13] (sh-ep1, read-out: EC50) it was above 0.1 µM; in [18], above 1 µM; in test [2], above 1 µM. Also, the concentration for half-maximal inhibition (IC50) in [16] was above 0.1 µM; in [17], above 1 µM; in test [1], above 1 µM.
On to `CCc1cc(-c2cncc(OC[C@H]3NC[C@@H]4C[C@@H]43)c2)on1`, for which, in test [1], the IC50 is above 1 µM. In addition, the EC50 in test [2] was above 1 µM.
For `CN1CCC[C@H]1COc1cncc(-c2cc(CCO)no2)c1`, in test [1], the IC50 was above 1 µM. In test [2], the EC50 was above 1 µM.
In [21], `c1cncc(OC[C@@H]2CCN2)c1` gave an inhibitory constant (Ki) of 0.314 µM. In addition, the EC50 in [22] amounted to 0.8 µM.
On to `c1ncc(-c2cc(CCN3CCOCC3)no2)cc1OC[C@@H]1CCN1`, for which the inhibition in test [11], in [14] and in test [19] was below 50% each time. Moreover, the Ki is 0.011 µM in test [12], 0.0263 µM in test [15] and 0.117 µM in [20]. In addition, the EC50 in test [13] (read-out: pEC50 (converted)) is above 0.1 µM; in [13] (sh-ep1, read-out: EC50), above 0.1 µM; in [18] it was above 1 µM; in [2], above 1 µM. The half-maximal inhibitory concentration (IC50) in [16] is above 0.1 µM; in test [17] it was above 1 µM; in test [1], above 1 µM.
Take `CN1CCC[C@H]1c1cccnc1` [NICOTINE]: the EC50 in [2] was above 1 µM.
